Results as given in ChEMBL document CHEMBL3120084, “Structure-function relationships of Nile blue (EtNBS) derivatives as antimicrobial photosensitizers” (Eur J Med Chem, 2014).
Activity calls are given as the source filed them. No cut-off for these calls is given here.

Experiments:
Enterococcus faecalis [1] = test: Drug uptake in Enterococcus faecalis ATCC 29212 incubated for 10 mins in dark by fluorescence analysis; format: ADME, organism-based; settings: in vivo
Procedure, shortened: (§1)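 Cells (10^8/ml) held with compound at 0.05-10 μM for 10 min in dark at room temperature. They were then pelleted, washed twice in PBS and lysed in RIPA for 30 min at room temperature. Lysate fluorescence was read at compound-specific wavelengths and converted with per-compound calibration curves. Values were normalized to protein measured by BCA against BSA standards.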

Escherichia coli [2] = test: Antimicrobial activity against Escherichia coli ATCC 53868 assessed as log reduction in bacterial CFU incubated for 10 mins prior to irradiation with 10 J/cm2 of light; format: functional
Procedure, shortened: (§2)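 Bacteria grown overnight in BHI broth at 37°C with shaking, refreshed 3 h, adjusted to OD600 0.5 (10^8 CFU/ml), pelleted and resuspended in PBS. Suspensions held with photosensitizer (0.1-100 μM, diluted from 5 mM DMA stock) 10 min in dark at room temperature, then 635-nm light at 10 J/cm2 and 50 mW/cm2. Surviving CFU counted by serial dilution on nutrient agar after 18 h at 37°C; triplicates.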

Acinetobacter baumannii [3] = test: Drug uptake in Acinetobacter baumannii ATCC 51393 incubated for 10 mins in dark by fluorescence analysis; format: ADME, organism-based; settings: in vivo; procedure, shortened: as §1
Acinetobacter baumannii [4] = test: Antimicrobial activity against Acinetobacter baumannii ATCC 51393 assessed as log reduction in bacterial CFU incubated for 10 mins prior to irradiation with 10 J/cm2 of light; format: functional; procedure, shortened: as §2
Enterococcus faecalis [5] = test: Dark toxicity against Enterococcus faecalis ATCC 29212 at 0.1 to 100 uM after 10 mins; format: organism-based; settings: in vivo
Procedure, shortened: (§3)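 Dark controls: 10^8 CFU/ml in PBS with photosensitizer for 10 min at room temperature, no illumination. Solvent controls contained 2% DMA. Viability read as CFU after serial dilution, plating on nutrient agar and 18 h dark incubation at 37°C; triplicate.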

Staphylococcus aureus [6] = test: Antimicrobial activity against Staphylococcus aureus 8325-4 assessed as log reduction in bacterial CFU incubated for 10 mins prior to irradiation with 10 J/cm2 of light; format: functional; procedure, shortened: as §2
[7] = Octanol-phosphate buffered saline partition coefficient, log P of the compound at 100 uM after 30 mins; format: physicochemical
Procedure, shortened: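 Compound (100 μM) in 1.5 mL octanol plus 1.5 mL PBS, stirred overnight at room temperature, then left 30 min for phases to separate. Each phase was read by absorbance at the compound's peak, undiluted and diluted 1:2 and 1:10. Log10 of the octanol/PBS ratio is reported.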

Acinetobacter baumannii [8] = test: Dark toxicity against Acinetobacter baumannii ATCC 51393 at 0.1 to 100 uM after 10 mins; format: organism-based; settings: in vivo; procedure, shortened: as §3
Staphylococcus aureus [9] = test: Drug uptake in Staphylococcus aureus 8325-4 incubated for 10 mins in dark by fluorescence analysis; format: ADME, organism-based; settings: in vivo; procedure, shortened: as §1
[10] = Induction of reactive oxygen species generation at 5 uM using hydroxyphenyl-fluorescein probe by microplate spectrophotometer analysis in presence of 1 J/cm'2 to 15 J/cm'2 of light; format: physicochemical
Procedure, shortened: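 Cell-free assay in PBS: compound at 5 μM final with HPF probe at 5 μM final, 4 wells per group. 635-nm light given in sequential doses of 1 to 15 J/cm2. Fluorescence read in slow kinetic mode at excitation 490 nm and emission 515 nm, 2 nm bandpass.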

Staphylococcus aureus [11] = test: Dark toxicity against Staphylococcus aureus 8325-4 at 0.1 to 100 uM after 10 mins; format: organism-based; settings: in vivo; procedure, shortened: as §3
[12] = Induction of reactive oxygen species generation at 5 uM using singlet oxygen sensor green probe by microplate spectrophotometer analysis in presence of 1 J/cm'2 to 15 J/cm'2 of light; format: physicochemical
Procedure, shortened: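 Cell-free assay in PBS: compound at 5 μM final with SOSG probe at 5 μM final, 4 wells per group. 635-nm light given in sequential doses of 1 to 15 J/cm2. Fluorescence read in slow kinetic mode at excitation 505 nm and emission 525 nm.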

Enterococcus faecalis [13] = test: Antimicrobial activity against Enterococcus faecalis ATCC 29212 assessed as log reduction in bacterial CFU incubated for 10 mins prior to irradiation with 10 J/cm2 of light; format: functional; procedure, shortened: as §2
Escherichia coli [14] = test: Drug uptake in Escherichia coli ATCC 53868 incubated for 10 mins in dark by fluorescence analysis; format: ADME, organism-based; settings: in vivo; procedure, shortened: as §1
Escherichia coli [15] = test: Dark toxicity against Escherichia coli ATCC 53868 at 0.1 to 100 uM after 10 mins; format: organism-based; settings: in vivo; procedure, shortened: as §3
Staphylococcus aureus [16] = test: Dark toxicity against Staphylococcus aureus 8325-4 at 50 uM after 10 mins; format: organism-based; settings: in vivo; procedure, shortened: as §3
Acinetobacter baumannii [17] = test: Dark toxicity against Acinetobacter baumannii ATCC 51393 at 50 uM after 10 mins; format: organism-based; settings: in vivo; procedure, shortened: as §3
Escherichia coli [18] = test: Dark toxicity against Escherichia coli ATCC 53868 at 50 uM after 10 mins; format: organism-based; settings: in vivo; procedure, shortened: as §3
Enterococcus faecalis [19] = test: Dark toxicity against Enterococcus faecalis ATCC 29212 at 50 uM after 10 mins; format: organism-based; settings: in vivo; procedure, shortened: as §3

Drug uptake (Enterococcus faecalis [1]) | Drug uptake (Acinetobacter baumannii [3]) | logP at 0.5 h, 100 µM [7] | Drug uptake (Staphylococcus aureus [9]) | Activity [10] | Activity [12] | Drug uptake (Escherichia coli [14]) | SMILES | Activity (Enterococcus faecalis [5]) | log10cfu (Staphylococcus aureus [6]) | Activity (Acinetobacter baumannii [8]) | Activity (Staphylococcus aureus [11]) | log10cfu (Enterococcus faecalis [13]) | Activity (Escherichia coli [2]) | Activity (Acinetobacter baumannii [4]) | further results
Active | Active | 0.49 | Active | Active | Active | Active | CCN(CC)c1ccc2nc3c4ccccc4/c(=N\CCNC(=N)N)cc-3sc2c1.Cl.Cl | Toxic | >5 | Toxic | Toxic | >5 | – | – | log10cfu (Escherichia coli [2]): >5; log10cfu (Acinetobacter baumannii [4]): >5
Active | Active | 2.19 | Active | Active | Active | Active | CCCS(=O)(=O)N(CC)c1cccc2/c(=N\CC)cc3sc4cc(N(CC)CC)ccc4nc-3c12.Cl | Toxic | 4 | – | Toxic | >5 | inactive | inactive | –
Active | Active | 2.03 | Active | Active | Active | Active | CC/N=c1/cc2sc3cc(N(CC)CC)ccc3nc-2c2c([N+](=O)[O-])cccc12.Cl | Toxic | 5 | – | Toxic | 5 | – | – | –
Active | Active | 1.77 | Active | Active | Active | Active | CC/N=c1/cc2sc3cc(N(CC)CC)ccc3nc-2c2c(N)cccc12.Cl | – | <3 | – | – | – | – | – | –
– | – | 1.36 | – | Active | Active | – | CC/N=c1/cc2sc3cc(N(CC)CC)ccc3nc-2c2c(NC(C)=O)cccc12.Cl | – | – | Toxic | – | – | inactive | inactive | Activity (Escherichia coli [15]): Toxic
Active | Active | 2.45 | Active | Active | Active | Active | CCCS(=O)(=O)N(CC)c1cccc2c3nc4ccc(N(CC)CC)cc4sc-3c/c(=N\CC)c12.Cl | Non-toxic | >5 | Non-toxic | Non-toxic | – | inactive | inactive | Activity (Escherichia coli [15]): Toxic
Active | Active | 2.87 | Active | Active | Active | Active | CC/N=c1/cc2sc3cc(N(CC)CC)ccc3nc-2c2ccccc12.Cl | – | >6 | – | – | >6 | – | – | Activity (Staphylococcus aureus [16]): Non-toxic; log10cfu (Escherichia coli [2]): >6; Activity (Acinetobacter baumannii [17]): Toxic; Activity (Escherichia coli [18]): Toxic; Activity (Enterococcus faecalis [19]): Toxic; log10cfu (Acinetobacter baumannii [4]): >6
